Measurements from article PMC7825188 (CPT: Pharmacometrics & Systems Pharmacology, 2020).
Like-named read-outs stand apart in the source and are kept apart here.

Columns and labels:
[1] = Study MBCT103: safety and tolerability; assay type: in vivo, human
Outline: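 AEs and SAEs were recorded from check-in on day −1 until a follow-up call 14 days after the last acumapimod dose. TEAEs were AEs that were new after treatment or worsened in intensity or frequency. Intensity was graded mild, moderate or severe. The safety set comprised all subjects receiving ≥1 acumapimod dose.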

CYP3A4 = CYP3A4 (Homo sapiens, UniProt P08684); assay: In vitro CYP phenotyping of acumapimod; assay type: in vitro ADME; details: both models; based on in vitro phenotyping data
Chain of CYP3A4 (P08684 whole entry): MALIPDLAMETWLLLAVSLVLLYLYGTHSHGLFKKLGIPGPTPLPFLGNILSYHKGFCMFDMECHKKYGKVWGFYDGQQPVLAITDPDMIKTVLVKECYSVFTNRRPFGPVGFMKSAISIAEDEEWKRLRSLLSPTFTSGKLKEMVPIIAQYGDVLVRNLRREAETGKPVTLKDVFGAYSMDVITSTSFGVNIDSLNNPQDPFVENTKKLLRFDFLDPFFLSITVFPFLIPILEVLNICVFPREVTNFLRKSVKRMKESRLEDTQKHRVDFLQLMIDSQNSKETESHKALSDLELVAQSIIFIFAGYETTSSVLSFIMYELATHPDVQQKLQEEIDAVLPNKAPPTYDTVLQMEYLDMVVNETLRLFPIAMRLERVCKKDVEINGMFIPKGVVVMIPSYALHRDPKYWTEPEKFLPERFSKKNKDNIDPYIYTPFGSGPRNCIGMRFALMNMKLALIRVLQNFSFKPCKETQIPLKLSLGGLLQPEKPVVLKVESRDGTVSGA

[2] = assay type: in vivo, human; details: MBCT102
Outline: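 Healthy men (18–65 y, BMI 18–30, nonsmokers) completed two periods ≥14 days apart. Period 1 was a single oral 14 mg dose (2 × 7 mg capsules). In period 2, azithromycin 500 mg was given daily on days −1 to 2, with acumapimod on day 1. Plasma (K2EDTA) was sampled predose to 168 h, plus 336 h in period 2, and assayed by LC-MS/MS (1.0–1,000 ng/mL). Noncompartmental Cmax and AUCs were ln-transformed and analysed by ANOVA, giving GMR with 90% CI.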

[3] = Study MBCT102: safety and tolerability; assay type: in vivo, human
Outline: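 AEs and SAEs were recorded from check-in on day −1 until the post-study physical examination (day 15). TEAEs were AEs that were new after treatment or worsened in intensity or frequency. Intensity was graded mild, moderate or severe.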

[4] = assay type: in vivo, human; details: MBCT103
Outline: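 Healthy men received period 1 as in the azithromycin study (single 14 mg oral dose). In period 2, itraconazole oral solution 200 mg was given once daily on days 1–14, with a single acumapimod dose on day 7, 2 h post-itraconazole. Washout was ≥16 days. Plasma was sampled predose to 192 h and assayed by LC-MS/MS. Noncompartmental Cmax and AUCs were ln-transformed and analysed by ANOVA, giving GMR with 90% CI.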

Human mass balance study = assay type: in vivo; details: assigned to biliary clearance (Model 1) or unabsorbed drug (Model 2)
P‐glycoprotein (P‐gp) = P‐glycoprotein (P‐gp) (Homo sapiens, UniProt P08183); assay: P-gp substrate status of acumapimod; assay type: in vitro ADME
Chain of P‐glycoprotein (P‐gp) (P08183 whole entry): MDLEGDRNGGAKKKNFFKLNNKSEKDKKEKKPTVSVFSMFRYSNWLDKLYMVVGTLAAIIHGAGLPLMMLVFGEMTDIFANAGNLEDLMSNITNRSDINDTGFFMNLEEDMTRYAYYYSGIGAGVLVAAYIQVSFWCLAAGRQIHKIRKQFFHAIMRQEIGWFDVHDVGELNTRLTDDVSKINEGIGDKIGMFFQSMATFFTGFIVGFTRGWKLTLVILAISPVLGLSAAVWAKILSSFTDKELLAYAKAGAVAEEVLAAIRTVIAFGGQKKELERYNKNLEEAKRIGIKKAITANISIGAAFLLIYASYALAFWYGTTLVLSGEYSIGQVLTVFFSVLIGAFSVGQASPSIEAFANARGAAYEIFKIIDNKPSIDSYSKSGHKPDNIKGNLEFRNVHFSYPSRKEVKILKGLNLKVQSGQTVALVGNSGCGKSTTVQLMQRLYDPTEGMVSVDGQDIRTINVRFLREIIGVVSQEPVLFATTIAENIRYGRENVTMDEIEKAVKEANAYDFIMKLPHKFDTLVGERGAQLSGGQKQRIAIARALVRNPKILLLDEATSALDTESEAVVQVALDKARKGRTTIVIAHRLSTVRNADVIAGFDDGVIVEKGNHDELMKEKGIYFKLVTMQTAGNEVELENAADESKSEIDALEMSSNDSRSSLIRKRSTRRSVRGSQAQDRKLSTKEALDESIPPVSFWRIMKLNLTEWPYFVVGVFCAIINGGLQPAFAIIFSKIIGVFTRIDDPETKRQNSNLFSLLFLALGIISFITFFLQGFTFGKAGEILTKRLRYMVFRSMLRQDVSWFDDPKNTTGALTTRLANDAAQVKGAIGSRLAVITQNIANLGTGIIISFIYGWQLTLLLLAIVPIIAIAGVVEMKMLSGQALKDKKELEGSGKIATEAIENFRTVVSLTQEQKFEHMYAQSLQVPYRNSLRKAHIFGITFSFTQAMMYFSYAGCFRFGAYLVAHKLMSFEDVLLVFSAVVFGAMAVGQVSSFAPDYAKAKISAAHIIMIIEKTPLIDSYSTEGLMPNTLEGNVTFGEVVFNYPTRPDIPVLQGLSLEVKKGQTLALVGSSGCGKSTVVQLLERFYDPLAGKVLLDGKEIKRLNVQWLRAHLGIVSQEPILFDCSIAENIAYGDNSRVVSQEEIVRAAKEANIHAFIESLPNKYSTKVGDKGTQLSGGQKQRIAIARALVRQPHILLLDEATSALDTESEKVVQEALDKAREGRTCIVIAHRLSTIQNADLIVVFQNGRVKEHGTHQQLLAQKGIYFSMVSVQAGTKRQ

[5] = acumapimod + azithromycin relative to acumapimod alone
[6] = azithromycin, upper 90% CI of GMR
[7] = with azithromycin vs. acumapimod alone
[8] = acumapimod + itraconazole vs. acumapimod alone
[9] = itraconazole, upper 90% CI of GMR
[10] = with itraconazole relative to acumapimod alone

Cc1ccc(C(=O)NC2CC2)cc1-n1ncc(C(=O)c2cccc(C#N)c2)c1N [acumapimod]
deaths, SAEs, severe TEAEs [1]: No deaths, SAEs, or severe TEAEs were reported | treatment-related TEAEs [1]: No TEAEs were judged to be treatment related | vital signs, electrocardiogram, laboratory parameters [1]: No safety concerns were raised | subjects reporting TEAEs ([1]; 6 of 16 subjects, both periods): 37.5% | number of TEAEs, overall ([1]; 16 subjects, both periods): 10 | number of TEAEs ([1]; acumapimod and itraconazole (period 2)): 8 | liver function tests and central nervous system AEs ([1]; co‐administration of acumapimod and itraconazole): no clinically meaningful changes | share of CYP‐mediated metabolism assigned to CYP3A4 (CYP3A4): 97.8% | AUC0–t ratio (adjusted GMR) [2, 5]: 105.65% | AUC0–∞ ratio (adjusted GMR) [2, 5]: 104.32% | Cmax ratio (adjusted GMR) [2, 5]: 106.34% | upper limit of the interaction, AUC0–t [2, 6]: 112% | upper limit of the interaction, AUC0–∞ [2, 6]: 110% | upper limit of the interaction, Cmax [2, 6]: 115% | increase of geometric mean AUC0–∞ [2, 7]: 4.3% | increase of geometric mean Cmax [2, 7]: 6.3% | SAEs or deaths [3]: No SAEs or deaths were reported | safety laboratory, vital signs, electrocardiogram, physical examination [3]: No clinically relevant findings | subjects reporting TEAEs ([3]; 8 of 16 subjects, both periods): 50% | number of TEAEs, overall ([3]; 16 subjects, both periods): Fifteen | number of TEAEs ([3]; acumapimod alone (period 1)): 7 | number of TEAEs ([3]; acumapimod with azithromycin (period 2)): 8 | intensity of TEAEs ([3]; all TEAEs): mild or moderate | TEAE considered likely related to acumapimod ([3]; one TEAE, first exposure (acumapimod alone)): acneiform rash | AUC0–t ratio (adjusted GMR) [4, 8]: 110.09% | AUC0–∞ ratio (adjusted GMR) [4, 8]: 110.22% | Cmax ratio (adjusted GMR) [4, 8]: 99.44% | upper limit of interaction, AUC0–t [4, 9]: 120% | upper limit of interaction, AUC0–∞ [4, 9]: 120% | upper limit of interaction, Cmax [4, 9]: 109% | change in Cmax [4, 10]: no change | increase of geometric mean AUC0–t [4, 10]: 10% | increase of geometric mean AUC0–∞ [4, 10]: 10% | dose recovered in the feces (Human mass balance study): 33.9% | P-gp substrate status (P‐glycoprotein (P‐gp)): substrate of P‐glycoprotein (P‐gp)
